# Measured values pooled from the literature.
# Protocols differ between the studies behind these lines. pEC50: −log10 of the molar value.
# Melanocortin receptor 5: Melanocortin receptor 5 (Mus musculus, UniProt P41149)
# GRM4: Metabotropic glutamate receptor 4 (GRM4, Homo sapiens, UniProt Q14833)
# Ppara: Peroxisome proliferator-activated receptor alpha (Ppara, Mus musculus, UniProt P23204)
Structure (SMILES),target,test,pEC50
C[C@@H]1NC(=O)[C@H](CCCNC(=N)N)NC(=O)[C@H](Cc2ccccc2)NC(=O)[C@H](Cc2ccccc2)NC(=O)[C@H](CCCNC(=N)N)NC(=O)[C@@H]2CCCN2C(=O)[C@H]2CCCN2C(=O)[C@H](Cc2ccccc2)NC1=O,Melanocortin receptor 5,"reporter gene, agonist",< 4.00
O=C(Nc1ccc(N2C(=O)c3ccccc3C2=O)c(Cl)c1)c1ncccc1Cl,"Metabotropic glutamate receptor 1 (GRM1, Homo sapiens, UniProt Q13255)","calcium signal, positive allosteric modulator",5.90
CCN(C(=O)C1CCN(S(=O)(=O)c2ccc3[nH]ncc3c2)CC1)[C@H](C)c1ccccc1,"Muscarinic acetylcholine receptor M4 (CHRM4, Homo sapiens, UniProt P08173)","calcium signal, agonist",< 4.52
COc1ccc(-c2nsc(NC(=O)[C@@H]3C[C@H]3C)c2C)cc1,GRM4,"calcium signal, agonist",< 4.60
N=C(N)NCCC[C@H](NC(=O)[C@@H](N)CC(=O)O)C(=O)N[C@@H](Cc1ccccc1)C(=O)NCC(=O)O,Melanocortin receptor 5,"reporter gene, agonist",< 4.00
Cc1nc(-c2ccc(C(F)(F)F)cc2)sc1C(=O)NCc1ccc(OC(C)(C)C(=O)O)cc1,Ppara,"reporter gene, agonist, luciferase",7.01
CCCC[C@H](NC(=O)[C@@H](NC(=O)[C@@H](N)Cc1ccc(O)cc1)C(C)C)C(=O)NCC(=O)N[C@@H](Cc1c[nH]cn1)C(=O)N[C@@H](Cc1ccccc1)C(=O)N[C@@H](CCCN=C(N)N)C(=O)N[C@@H](Cc1c[nH]c2ccccc12)C(=O)N[C@@H](CC(=O)O)C(=O)N[C@@H](CCCN=C(N)N)C(=O)N[C@@H](Cc1ccccc1)C(=O)NCC(=O)O,Melanocortin receptor 5,"reporter gene, agonist",6.85
CC(C)(Oc1ccc(C(=O)c2ccc(Cl)cc2)cc1)C(=O)O,Ppara,"reporter gene, agonist, luciferase",4.45
COC(=O)c1ccc(-n2c(C)cc(C(=O)CSc3ccc(NC(C)=O)cc3)c2C)cc1,GRM4,"calcium signal, positive allosteric modulator",5.48
CSCC[C@H](N)C(=O)NCC(=O)N[C@@H](Cc1c[nH]cn1)C(=O)N[C@@H](Cc1ccccc1)C(=O)N[C@@H](CCCNC(=N)N)C(=O)N[C@@H](Cc1c[nH]c2ccccc12)C(=O)O,Melanocortin receptor 5,"reporter gene, agonist",5.35
